# eIF4H inh: inhibitors of RNA binding by human eIF4H | eIF4H fluorescence polarization binding assay | AID 2012 | inhibition, % at 35 µM | 0.94% of 290,000 active | Q15056;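 note: calls also rest on retests at 20 µM and on dose response follow-up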
# core dimer inh: HCV core protein dimerization inhibition; TR-FRET GST/Flag-core106 dimerization, 1536-well; inhibition, % at 5 µM; 0.33% of 300,000 active;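 active = inhibition above the mean of all tested compounds plus 3 SD, set per screening campaign, cut at about 45% in these data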
#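 Assay system: tagged HCV core106 pair (GST and Flag); medium: KF-containing HEPES buffer, pH 7.45, DTT, CHAPS, BSA; also added: Eu donor and XL665 acceptor anti-tag antibodies; dosing: 5 µM single dose; timing: compound-protein-antibody incubation 4 h at 22.5 °C; signal: TR-FRET 671 and 617 nm emission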
# MLLE-PAM2 inh: inhibitors of microRNA-mediated deadenylation, human PABP1 MLLE binding; P11940; GST-MLLE / FITC-PAM2 fluorescence polarization; inhibition, % at 20 µM; 0.36% of 360,000 active; AID 588489; in the data active = inhibition above about 35%, passing the limit was not always enough
# Target sequence (P11940 whole entry, looked up): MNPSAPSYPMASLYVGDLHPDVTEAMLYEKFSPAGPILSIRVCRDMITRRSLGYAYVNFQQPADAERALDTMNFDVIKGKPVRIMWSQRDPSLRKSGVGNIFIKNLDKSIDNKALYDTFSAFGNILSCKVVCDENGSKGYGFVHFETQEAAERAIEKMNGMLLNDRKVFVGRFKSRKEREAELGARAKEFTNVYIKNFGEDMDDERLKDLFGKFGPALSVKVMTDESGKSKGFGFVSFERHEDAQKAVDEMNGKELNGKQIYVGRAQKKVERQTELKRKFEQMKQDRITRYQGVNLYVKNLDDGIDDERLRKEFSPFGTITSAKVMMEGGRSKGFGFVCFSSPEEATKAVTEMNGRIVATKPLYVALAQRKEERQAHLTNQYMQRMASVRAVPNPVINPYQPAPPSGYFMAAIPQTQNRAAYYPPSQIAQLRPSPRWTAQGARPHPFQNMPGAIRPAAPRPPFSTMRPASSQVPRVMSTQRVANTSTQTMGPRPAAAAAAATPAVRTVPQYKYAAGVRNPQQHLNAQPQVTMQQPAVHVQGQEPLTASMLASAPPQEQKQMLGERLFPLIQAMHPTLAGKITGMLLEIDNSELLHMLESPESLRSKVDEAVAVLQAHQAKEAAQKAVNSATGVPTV
# DNA FID counter: counter-screen for HCV NS3 helicase inhibitors: DNA intercalator displacement; DNA fluorescent intercalator displacement, fluorescence; inhibition, % at 7.9 µM; 0.17% of 290,000 active; in the data active = inhibition above about 37%;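 note: higher means more ethidium bromide displaced from hairpin DNA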
# NS3 helicase inh: blocks Hepatitis C virus NS3 helicase unwinding; NS3 helicase DNA unwinding, Cy5 molecular beacon fluorescence; inhibition, % at 10.9 µM; 0.56% of 290,000 active; AID 1800;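 active = inhibition above the mean of all tested compounds plus 3 SD, set per campaign, cut at about 35% in these data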
#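 assay system = NS3 helicase fragment of HCV | buffer or medium = MOPS pH 6.5, MgCl2, DTT, Tween20, BSA | timing = 60 min unwinding reaction at 25 °C after ATP addition | signal = Cy5 beacon fluorescence read at start and 1 h | read-out basis = % inhibition of unwinding | control set = low DMSO, high thioflavine S at 110 µM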
# PABP FP inh: blocks human PABP binding to poly(A) RNA. inhibition, % at 35 µM. 1% of 290,000 active. fluorescence polarization. P11940;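 note: calls also rest on retests at 20 µM and on dose response follow-up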
# Hits are given with their value; – = inactive; ? = inconclusive; · = no result shown; + = active, no number. Shown are actives, neighbours in structure and some others; about 2% of the full set was active somewhere. Unless noted, the rule behind the calls is not given here.
SMILES,eIF4H inh,core dimer inh,MLLE-PAM2 inh,DNA FID counter,NS3 helicase inh,PABP FP inh
O=C(c1ccccc1O)N1CCOCC1,–,–,–,–,–,–
O=C(N=Nc1c(O)[nH]c2ccccc12)c1ccc2c(c1)OCO2,8.5,–,–,–,–,53.8
Cn1c(=O)oc2cc(S(=O)(=O)Nc3cccc4c3CCCC4)ccc21,62.0,–,–,–,–,55.8
Cn1c(=O)oc2cc(S(=O)(=O)N3CCN(c4cccc(Cl)c4)CC3)ccc21,103.1,–,–,–,–,112.2
Cc1ccc(NCc2nnc(SCC(=O)c3ccccc3)n2Cc2ccco2)c(C)c1,–,63.5,–,–,–,–
COc1ccc(CC(=O)O/N=C(\N)c2ccc(OC)cc2)cc1,–,–,–,–,–,–
COC(=O)CC(NC(=S)NC(=O)c1ccccc1)c1ccc(Br)cc1 (stereo unspecified),–,–,46,–,–,–
CCCCC1=CC2=CC(=O)C(C)(OC(=O)CC)C(=O)C2=CN1C1CCCCC1 (stereo unspecified),–,–,–,·,·,–
O=C(CC1CCCC1)Nc1ccc2c(c1)CCC2,–,–,–,–,39,–
COc1ccc(NC(=O)c2ccc(COCC(F)(F)C(F)F)cc2)cc1,+,–,–,–,–,53
O=C(Nc1ccccc1Cl)C1CCCN(c2ncnc3c2nc2n3CCCCC2)C1 (stereo unspecified),–,–,–,–,–,–
O=c1cc(CO)oc(C(Nc2ccccn2)c2ccsc2)c1O (stereo unspecified),71,–,·,–,–,48
CC1(C)S[C@@H]2[C@H](NC(=O)COc3ccccc3)C(=O)N2C1C(=O)OCc1cc2ccccc2n1S(=O)(=O)c1ccccc1 (stereo partly specified),–,66,·,–,–,–
Cc1ccc2ncnc(NCCCN3CCOCC3)c2c1,–,–,–,–,–,–
O=C1CC(c2ccccc2)CC(O)=C1C=NCCN1CCNCC1 (stereo unspecified),–,–,–,–,–,–
COCCn1c(=N)c(C(=O)NCCc2ccc(OC)cc2)cc2c(=O)n3cccc(C)c3nc21,–,–,–,–,–,–
Oc1c(Br)cc(Br)cc1C=Nc1ccc2[nH]ncc2c1,–,–,–,–,–,–
CC1CC(C)CN(CC(=O)NC(c2ccccc2)c2ccccc2)C1 (stereo unspecified),–,–,–,37.0,–,–
C[N+]1(CC(=O)NNc2c3ccccc3nc3ccccc23)CCOCC1,–,–,·,42.8,–,–
N/C(=N\C(=S)Nc1ccccc1)c1ccccc1,–,–,–,–,–,–
C/C(=N\NC(=S)Nc1cccc(C)c1)c1ccccc1,–,–,40,–,–,–
O=C(N/N=C/c1cccc([N+](=O)[O-])c1)C(=O)N1CCCCCC1,–,–,–,–,–,–
O=C(Nc1cccc(N=Cc2cc(Br)cc(Br)c2O)c1)c1ccco1,?,–,–,–,–,+
C#CCOCCOCCOCCNc1nc(N2CCN(C(=O)[C@H](Cc3ccc(O)cc3)n3cc([C@@H](N)C(C)CC)nn3)CC2)nc(N2CCN(C(=O)[C@H](Cc3cc4ccccc4[nH]3)n3cc([C@@H](N)CC(C)C)nn3)CC2)n1 (stereo partly specified),–,–,·,60,–,–
Cc1nc2[nH]c(=S)[nH]c(=O)c2nc1C,·,·,41.6,·,·,·
SMILES,eIF4H inh,core dimer inh,MLLE-PAM2 inh,DNA FID counter,NS3 helicase inh,PABP FP inh
CN(C)Cc1cc(C(C)(C)c2cc(CN(C)C)c(O)c(CN(C)C)c2)cc(CN(C)C)c1O,–,–,–,38,–,–
O=C(Nc1oc2ccccc2c(=O)c1-c1ccc(Br)cc1)c1ccco1,·,63,–,–,–,·
S=C(NNc1cccc(Cl)c1)NC1CCCCC1,–,–,–,–,–,69
COc1ccc(N=C2NC(=O)/C(=C/c3ccco3)S2)cc1,66,–,–,–,–,–
C#Cc1ccc(C(=O)NCc2ccc(N3CCCC3=O)cc2)cc1,–,–,–,–,–,+
CCOC(=O)c1c(NC(=S)NC)sc2c1CC(C)(C)SC2,52,–,–,–,–,–
S=C1NCc2cncnc2N1,·,·,–,·,·,·
Cc1ccccc1OCC(=O)N/N=C/c1ccc([N+](=O)[O-])o1,–,–,–,–,–,–
COc1ccc(S(=O)(=O)N2CCC(C(=O)N[C@H](C(=O)N3CCCCCC3)C(C)C)CC2)cc1,·,–,–,–,–,·
Cc1c(NC(=S)NC(=O)Cc2ccccc2)cccc1C(=O)O,–,–,–,–,–,–
COc1ccccc1CN1C[C@@H]2C[C@@H](c3ccc(C)c(C)c3)N3CCC[C@@]23C1=O,–,–,–,–,–,–
O=C1CCCC(=O)C1CS(=O)(=O)c1ccccc1,–,–,52,–,–,–
CC1(OC(=O)CCc2ccccc2)C(=O)C=C2C=C3CCCN3C=C2C1=O (stereo unspecified),83.1,–,–,·,·,55.1
COc1cccc(-c2c(NC(=O)c3ccco3)oc3ccccc3c2=O)c1,–,–,–,–,–,–
CCOC(=O)CCCNC(=O)CCNC(=O)c1ccc(OCC)cc1,+,–,–,–,–,116.2
CCOCc1cc(C)[nH]c(=O)c1C#N,–,–,–,–,–,–
Cc1ccc(OCC(O)CN2CC3(C)CC2CC(C)(C)C3)cc1 (stereo unspecified),13.1,–,–,–,–,52.5
O=C(CSc1nnc(-c2ccccc2Cl)o1)N1CCOCC1,–,–,–,–,–,–
COCC(C)n1c(SCC(=O)Nc2nccs2)nc2ccccc2c1=O (stereo unspecified),·,·,44.0,·,·,·
O=[N+]([O-])c1ccc2[nH]c(O)c(N=NC(=S)NCC3CCCO3)c2c1 (stereo unspecified),–,–,–,–,–,–
CCOC(=O)/C(C#N)=C/c1cccn1-c1ccc(Cl)cc1,–,–,–,–,–,–
CNC(=O)/C=C1\NC(C)(C)Cc2ccccc21,–,–,–,–,–,–
Cc1ccc(NC(=O)COC(=O)CCc2c[nH]c(=O)[nH]2)cc1,–,–,–,–,–,–
Cc1ccc(Cl)c(OCCN2CCc3ccccc3C2)c1,–,–,–,–,–,–
COc1ccccc1Cc1c(-c2ccc(Cl)cc2)nc2ccc(Br)cn12,·,·,–,·,·,·
COc1ccc(C(=O)Nc2ccc(N3CCN(C(C)=O)CC3)cc2)cc1[N+](=O)[O-],+,–,·,–,–,62
Cc1cccc(C)c1NC(=S)Nc1ccc(Cl)c(Cl)c1,–,–,45.4,–,–,–
Nc1ncnc2oc(-c3ccco3)c(-c3ccco3)c12,104,73,–,–,–,94
Cc1ccc(-c2ccc(/C=N/N3C(=O)C4C5C=CC(CC5)C4C3=O)o2)c([N+](=O)[O-])c1 (stereo unspecified),53,–,–,–,–,58
